In ChEMBL document CHEMBL4266040, “Structure-Based Engineering of Irreversible Inhibitors against Histone Lysine Demethylase KDM5A” (J Med Chem, 2018):
pIC50, pKd, pKi: −log10 of the molar value. Calls of active or inactive are those of the source. No cut-off for these calls is given here.

Columns and labels:
[1] = molecular target: T1, Lysine-specific demethylase 5A (Homo sapiens, UniProt P29375); assay: Inhibition of KDM5A in human MCF7 cells assessed as effect on H3K4me3 methylation levels at 1 to 10 uM after 30 hrs by Western blot analysis; type: cell-based
In short: (§1)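 MCF7 breast cancer cells were exposed to compound, with a 0.1% DMSO control, for 30 or 48 h. Total cell lysates were then probed by Western blot with antibodies to histone methylation marks.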

[2] = molecular target: T1, Lysine-specific demethylase 5A; assay: Inhibition of KDM5A in human MCF7 cells assessed as effect on H3K27me3 methylation levels at 1 to 10 uM after 30 hrs by Western blot analysis; type: cell-based; in short: as §1
[3] = molecular target: T1, Lysine-specific demethylase 5A; assay: Binding affinity to KDM5A ARID/PhD1 domain deletion mutant (1 to 588 residues) (unknown origin) by ITC assay
[4] = molecular target: T2, Lysine-specific demethylase 4A (Homo sapiens, UniProt O75164); assay: Irreversible inhibition of recombinant KDM4A (1 to 350 residues) (unknown origin) expressed in Escherichia coli using H3 (1 to 21 residues) K9me3 as substrate preincubated for 10 mins followed by substrate/alphaKG/(NH4)2Fe(SO4)2 addition measured after 1 hr by alphaLISA assay
T2 sequence (O75164 whole entry): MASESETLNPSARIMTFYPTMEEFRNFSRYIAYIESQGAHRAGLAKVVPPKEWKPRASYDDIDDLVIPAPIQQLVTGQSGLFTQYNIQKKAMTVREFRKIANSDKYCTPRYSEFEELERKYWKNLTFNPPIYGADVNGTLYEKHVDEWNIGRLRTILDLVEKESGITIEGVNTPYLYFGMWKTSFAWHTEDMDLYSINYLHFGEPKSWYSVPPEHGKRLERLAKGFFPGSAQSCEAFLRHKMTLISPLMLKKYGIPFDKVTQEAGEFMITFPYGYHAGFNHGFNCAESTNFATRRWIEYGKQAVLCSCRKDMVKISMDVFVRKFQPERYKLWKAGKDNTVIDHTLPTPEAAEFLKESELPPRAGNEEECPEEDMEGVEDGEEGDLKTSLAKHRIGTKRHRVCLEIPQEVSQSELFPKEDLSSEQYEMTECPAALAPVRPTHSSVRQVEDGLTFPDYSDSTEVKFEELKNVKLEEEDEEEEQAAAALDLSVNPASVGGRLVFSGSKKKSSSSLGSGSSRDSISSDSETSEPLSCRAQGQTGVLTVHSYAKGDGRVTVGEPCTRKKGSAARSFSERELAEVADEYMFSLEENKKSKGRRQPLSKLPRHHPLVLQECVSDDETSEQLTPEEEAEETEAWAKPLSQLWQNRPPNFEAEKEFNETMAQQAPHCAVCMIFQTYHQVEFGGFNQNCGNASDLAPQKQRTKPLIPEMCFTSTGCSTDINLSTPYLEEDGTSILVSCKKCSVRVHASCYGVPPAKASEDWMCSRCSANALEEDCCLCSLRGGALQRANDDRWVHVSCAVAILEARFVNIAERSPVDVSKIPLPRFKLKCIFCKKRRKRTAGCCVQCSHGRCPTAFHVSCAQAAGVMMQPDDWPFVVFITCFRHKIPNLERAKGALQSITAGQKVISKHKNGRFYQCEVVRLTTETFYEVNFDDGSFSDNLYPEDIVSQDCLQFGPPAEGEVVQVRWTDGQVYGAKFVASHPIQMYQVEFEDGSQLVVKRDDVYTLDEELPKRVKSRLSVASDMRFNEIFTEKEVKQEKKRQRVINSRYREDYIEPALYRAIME
In short: (§2)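 AlphaLISA using antibody to H3K4 (KDM5B) or H3K9 (KDM4A) methylation to detect demethylation of enzyme-specific histone peptides. Both enzymes are recombinant catalytic domains from E. coli, tested at the same enzyme concentration.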

Homo sapiens [5] = species: Homo sapiens; assay: Selectivity ratio of IC50 for recombinant KDM4A (1 to 350 residues) (unknown origin) to IC50 for recombinant KDM5B ARID/PhD1 domain deletion (1 to 755 residues) (unknown origin); in short: as §2
[6] = molecular target: T2, Lysine-specific demethylase 4A; assay: Inhibition of KDM4A (1 to 350 residues) (unknown origin) using H3 ( 1 to 15 residues) K9me3 as substrate preincubated for 15 min followed by substrate addition measured after 15 mins by FDH-coupled demethylase assay
[7] = molecular target: T1, Lysine-specific demethylase 5A; assay: Inhibition of KDM5A ARID/PhD1 domain deletion mutant (1 to 739 residues) (unknown origin) using H3 ( 1 to 24 residues) K4me3 as substrate preincubated for 15 min followed by substrate addition measured after 15 mins by FDH-coupled demethylase assay
[8] = molecular target: Lysine-specific demethylase 6A (Homo sapiens, UniProt O15550); assay: Inhibition of KDM6A (880 to 1401 residues) (unknown origin) using H3 ( 21 to 44 residues) K27me3 as substrate preincubated for 15 min followed by substrate addition measured after 15 mins by FDH-coupled demethylase assay
Homo sapiens [9] = species: Homo sapiens; assay: Selectivity ratio of IC50 for KDM4A (1 to 350 residues) (unknown origin) to IC50 for KDM5A ARID/PhD1 domain deletion mutant (1 to 739 residues) (unknown origin)
Homo sapiens [10] = species: Homo sapiens; assay: Selectivity ratio of IC50 for KDM5A ARID/PhD1 domain deletion mutant (1 to 739 residues) (unknown origin) to IC50 for KDM6A (880 to 1401 residues) (unknown origin)
[11] = Effective permeability of the compound at pH 7.4 by PAMPA; type: ADME; conditions: for Papp: read-out: Peff
In short: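 PAMPA with a lipid/dodecane artificial membrane and pH 7.4 buffer in donor and acceptor wells. Compounds diluted from 10 mM DMSO stock to 0.05 mM final, 0.5% DMSO. Donor stirred during a 30 min permeation at room temperature. Donor and acceptor concentrations read by UV. Permeability given in 10−6 cm s−1: >100 high, 10–100 moderate, <10 low.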

BT-474 = assay: Growth inhibition of human BT474 cells at 0.11 to 3.5 uM measured every 4 hrs for 300 hrs by IncuCyte live cell imaging method; type: functional, cell-based
In short: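 BT474 cells grown with compound; percent confluence tracked by IncuCyte live-cell imaging every 4 h over 300 h.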

[12] = Metabolic stability in human BT474 cell culture media assessed as parent compound remaining at 10 uM after 24 hrs by LC-MS/MS analysis; type: physicochemical; conditions: read-out: Stability
[13] = molecular target: T1, Lysine-specific demethylase 5A; assay: Irreversible inhibition of KDM5A ARID/PhD1 domain deletion mutant (1 to 739 residues) (unknown origin) using 10 uM alpha-KG by succinate-glo demethylase assay
In short: (§3)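 KDM5A(1−739)ΔAP (0.8 μM) preincubated 20 min with 2-fold serial dilutions of compound. Reaction started with αKG (10, 100 or 1000 μM) and H3(1−24)K4me3 (60 μM), 10 μM (NH4)2Fe(SO4)2, 100 μM ascorbate, 50 mM HEPES pH 8.0, 5% DMSO. Run 10 min at ambient temperature, n = 3; succinate read by Succinate-Glo luminescence.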

[14] = molecular target: T1, Lysine-specific demethylase 5A; assay: Irreversible inhibition of KDM5A ARID/PhD1 domain deletion mutant (1 to 739 residues) (unknown origin) using 100 uM alpha-KG by succinate-glo demethylase assay; in short: as §3
[15] = molecular target: T1, Lysine-specific demethylase 5A; assay: Irreversible inhibition of KDM5A ARID/PhD1 domain deletion mutant (1 to 739 residues) (unknown origin) using 1000 uM alpha-KG by succinate-glo demethylase assay; in short: as §3
[16] = molecular target: T1, Lysine-specific demethylase 5A; assay: Irreversible inhibition of KDM5A ARID/PhD1 domain deletion mutant (1 to 739 residues) (unknown origin) using alpha-KG measured immediately by succinate-glo demethylase assay
In short: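 Compound and KDM5A(1−739)ΔAP either without preincubation or preincubated 20 min before αKG addition; activity read by Succinate-Glo.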

[17] = molecular target: T1, Lysine-specific demethylase 5A; assay: Irreversible inhibition of KDM5A ARID/PhD1 domain deletion mutant (1 to 739 residues) (unknown origin) using alpha-KG by succinate-glo demethylase assay; in short: as §3
[18] = Drug level in human BT474 cell culture media treated with isopropyl 2-((3-Aminophenyl)(2-(piperidin-1-yl)-ethoxy)methyl)thieno[3,2-b]pyridine-7-carboxylate at 10 uM after 24 hrs by LC-MS/MS analysis; type: physicochemical
[19] = molecular target: T1, Lysine-specific demethylase 5A; assay: Irreversible inhibition of KDM5A ARID/PhD1 domain deletion mutant (1 to 739 residues) (unknown origin) at 100 uM using alpha-KG measured after 4 times of buffer exchange by succinate-glo demethylase assay
In short: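 Enzyme–inhibitor complex preformed ([E] = 5 μM, initial [I] = 100 μM), then four buffer exchanges before Succinate-Glo activity measurement.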

[20] = molecular target: T1, Lysine-specific demethylase 5A; assay: Binding affinity to KDM5A ARID/PhD1 domain deletion mutant (1 to 588 residues) (unknown origin) assessed as covalent modification of enzyme at 0.5 mM after 30 mins by ESI-tandem-MS analysis
[21] = molecular target: T1, Lysine-specific demethylase 5A; assay: Irreversible inhibition of 0.4 uM KDM5A ARID/PhD1 domain deletion mutant (1 to 739 residues) (unknown origin) using 100 uM alpha-KG by succinate-glo demethylase assay
In short: (§4)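 Succinate-Glo run with KDM5A(1−739)ΔAP at varied enzyme concentration and 100 μM αKG. H3(1−24)K4me3 60 μM, Fe(II) 10 μM, ascorbate 100 μM, HEPES pH 8.0, 5% DMSO.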

[22] = molecular target: T1, Lysine-specific demethylase 5A; assay: Irreversible inhibition of 0.8 uM KDM5A ARID/PhD1 domain deletion mutant (1 to 739 residues) (unknown origin) using 100 uM alpha-KG by succinate-glo demethylase assay; in short: as §4
[23] = molecular target: T1, Lysine-specific demethylase 5A; assay: Irreversible inhibition of 1.6 uM KDM5A ARID/PhD1 domain deletion mutant (1 to 739 residues) (unknown origin) using 100 uM alpha-KG by succinate-glo demethylase assay; in short: as §4
[24] = molecular target: T1, Lysine-specific demethylase 5A; assay: Irreversible inhibition of KDM5A ARID/PhD1 domain deletion mutant (1 to 739 residues) (unknown origin) using alpha-KG as substrate by succinate-glo demethylase assay; conditions: TDE = time-dependent effect; in short: as §3
[25] = molecular target: T1, Lysine-specific demethylase 5A; assay: Irreversible inhibition of KDM5A ARID/PhD1 domain deletion mutant (1 to 739 residues) (unknown origin)
In short: (§5)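 KDM5A (0.8 μM) preincubated with five inhibitor concentrations (0.01–5 μM). At each time point, mixture added to H3 peptide (60 μM) and αKG (100 μM) and stopped after 7 min. Log % remaining activity plotted against preincubation time; negative slopes fitted by nonlinear regression against [I] to give kinact and KI.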

[26] = molecular target: T1, Lysine-specific demethylase 5A; assay: Irreversible inhibition of KDM5A ARID/PhD1 domain deletion mutant (1 to 739 residues) (unknown origin) assessed as Kinact to Ki ratio; in short: as §5

T1 sequence (P29375 whole entry): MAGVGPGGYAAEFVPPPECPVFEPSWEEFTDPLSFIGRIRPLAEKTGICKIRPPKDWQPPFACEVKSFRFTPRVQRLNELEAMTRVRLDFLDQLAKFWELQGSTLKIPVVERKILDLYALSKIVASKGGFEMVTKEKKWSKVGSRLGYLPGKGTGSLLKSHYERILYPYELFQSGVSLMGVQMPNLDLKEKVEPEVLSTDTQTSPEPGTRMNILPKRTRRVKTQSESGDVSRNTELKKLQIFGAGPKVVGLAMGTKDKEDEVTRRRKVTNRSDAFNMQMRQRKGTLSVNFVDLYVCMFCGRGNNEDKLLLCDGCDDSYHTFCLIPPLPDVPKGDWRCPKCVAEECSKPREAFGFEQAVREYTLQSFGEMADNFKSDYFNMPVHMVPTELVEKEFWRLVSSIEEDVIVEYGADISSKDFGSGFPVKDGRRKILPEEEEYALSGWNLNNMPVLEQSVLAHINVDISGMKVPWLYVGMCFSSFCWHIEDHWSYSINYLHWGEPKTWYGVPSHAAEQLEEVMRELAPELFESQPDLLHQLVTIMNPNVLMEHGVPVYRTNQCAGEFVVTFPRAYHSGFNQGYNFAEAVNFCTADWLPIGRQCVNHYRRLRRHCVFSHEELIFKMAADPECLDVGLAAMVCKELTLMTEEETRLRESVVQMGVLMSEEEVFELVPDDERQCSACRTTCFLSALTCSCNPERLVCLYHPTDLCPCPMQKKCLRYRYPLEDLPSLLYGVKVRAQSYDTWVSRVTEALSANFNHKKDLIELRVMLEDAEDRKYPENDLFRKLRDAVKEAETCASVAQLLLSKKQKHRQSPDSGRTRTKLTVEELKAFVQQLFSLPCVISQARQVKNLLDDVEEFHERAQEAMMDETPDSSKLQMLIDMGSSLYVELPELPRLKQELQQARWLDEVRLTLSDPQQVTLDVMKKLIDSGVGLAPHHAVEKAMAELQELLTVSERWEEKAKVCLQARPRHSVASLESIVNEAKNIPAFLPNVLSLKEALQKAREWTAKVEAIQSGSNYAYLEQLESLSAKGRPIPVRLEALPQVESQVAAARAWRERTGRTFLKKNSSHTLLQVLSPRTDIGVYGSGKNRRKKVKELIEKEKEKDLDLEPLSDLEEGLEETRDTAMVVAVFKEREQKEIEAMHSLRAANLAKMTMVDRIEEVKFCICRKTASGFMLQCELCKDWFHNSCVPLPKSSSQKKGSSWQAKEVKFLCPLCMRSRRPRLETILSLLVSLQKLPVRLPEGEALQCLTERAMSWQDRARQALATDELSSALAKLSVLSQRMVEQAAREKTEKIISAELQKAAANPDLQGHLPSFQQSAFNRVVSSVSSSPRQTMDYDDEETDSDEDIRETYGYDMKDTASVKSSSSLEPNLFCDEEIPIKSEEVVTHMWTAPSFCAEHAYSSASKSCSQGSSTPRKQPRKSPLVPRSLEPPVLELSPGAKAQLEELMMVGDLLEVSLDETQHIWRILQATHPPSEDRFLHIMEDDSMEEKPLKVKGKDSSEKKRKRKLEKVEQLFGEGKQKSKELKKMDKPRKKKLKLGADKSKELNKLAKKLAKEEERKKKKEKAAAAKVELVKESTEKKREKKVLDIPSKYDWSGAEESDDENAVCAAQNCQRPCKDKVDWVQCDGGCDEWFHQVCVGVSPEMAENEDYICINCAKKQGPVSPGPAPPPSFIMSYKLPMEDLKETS
Lysine-specific demethylase 6A, sequence (O15550 whole entry, the tested form may be a part): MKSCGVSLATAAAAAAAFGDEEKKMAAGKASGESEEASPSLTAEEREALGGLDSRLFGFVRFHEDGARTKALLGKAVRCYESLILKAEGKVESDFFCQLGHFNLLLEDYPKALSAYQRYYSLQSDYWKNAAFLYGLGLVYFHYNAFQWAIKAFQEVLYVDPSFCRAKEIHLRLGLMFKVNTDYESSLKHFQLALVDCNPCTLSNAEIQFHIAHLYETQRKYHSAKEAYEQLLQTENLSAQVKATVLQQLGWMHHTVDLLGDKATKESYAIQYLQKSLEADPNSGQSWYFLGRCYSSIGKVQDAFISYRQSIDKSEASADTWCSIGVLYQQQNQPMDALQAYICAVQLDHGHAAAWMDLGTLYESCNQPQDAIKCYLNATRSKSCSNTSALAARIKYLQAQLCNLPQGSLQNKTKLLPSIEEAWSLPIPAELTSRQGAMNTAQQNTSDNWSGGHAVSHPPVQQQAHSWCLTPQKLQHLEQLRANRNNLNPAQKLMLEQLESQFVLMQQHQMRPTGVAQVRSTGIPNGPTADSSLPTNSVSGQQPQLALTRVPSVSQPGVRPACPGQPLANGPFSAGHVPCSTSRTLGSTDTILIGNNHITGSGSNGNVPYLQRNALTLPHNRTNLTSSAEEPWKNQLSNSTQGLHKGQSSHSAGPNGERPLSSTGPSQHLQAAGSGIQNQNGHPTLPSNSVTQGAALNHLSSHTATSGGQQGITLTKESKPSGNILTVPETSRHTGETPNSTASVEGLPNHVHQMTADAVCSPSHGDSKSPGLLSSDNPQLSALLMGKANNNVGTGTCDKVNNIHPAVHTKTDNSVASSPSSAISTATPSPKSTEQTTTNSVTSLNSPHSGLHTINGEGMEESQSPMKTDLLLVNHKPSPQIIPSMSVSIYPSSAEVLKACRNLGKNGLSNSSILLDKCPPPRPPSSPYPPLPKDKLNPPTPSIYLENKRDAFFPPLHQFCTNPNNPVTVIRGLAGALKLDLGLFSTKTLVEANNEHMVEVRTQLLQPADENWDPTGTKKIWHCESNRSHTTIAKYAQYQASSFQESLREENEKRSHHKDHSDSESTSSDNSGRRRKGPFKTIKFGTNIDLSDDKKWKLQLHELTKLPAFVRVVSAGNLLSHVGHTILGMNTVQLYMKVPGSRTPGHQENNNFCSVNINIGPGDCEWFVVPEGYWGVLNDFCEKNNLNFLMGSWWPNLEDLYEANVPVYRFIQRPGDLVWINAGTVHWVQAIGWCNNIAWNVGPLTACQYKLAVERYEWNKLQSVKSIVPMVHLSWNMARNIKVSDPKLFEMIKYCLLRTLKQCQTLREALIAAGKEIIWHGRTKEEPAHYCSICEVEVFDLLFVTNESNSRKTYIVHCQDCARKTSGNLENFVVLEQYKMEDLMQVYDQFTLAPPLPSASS

pKd [3] | pIC50 [6] | pIC50 [7] | pIC50 [8] | Ratio IC50 (Homo sapiens [9]) | Ratio IC50 (Homo sapiens [10]) | Structure (SMILES) | pIC50 [4] | Ratio IC50 (Homo sapiens [5]) | remaining at 24 h, 10 µM [12] [%] | further results
 |  |  |  |  |  | CCOC(=O)CCNc1cc(N2CCc3ccccc3CC2)nc(-c2ccccn2)n1 |  |  |  | inhibition [1]: Active; inhibition [2]: Active
4.92 | 3.40 | 3.96 | 4.16 | 3.2 to 3.6 | 1.5 to 1.8 | O=C(O)CCNc1cc(N2CCc3ccccc3CC2)nc(-c2ccccn2)n1 |  |  |  | 
 |  |  |  |  |  | CC(C)OC(=O)c1ccnc2cc(C(OCCN3CCCCC3)c3cccc(N)c3)sc12 (configuration not stated) |  |  | 75 | Peff [11]: 1018 ×10⁻⁶ cm/s; growth inhibition (GI) (BT-474): Active
5.22 | 3.64 | 4.15 | 4.41 | 3.2 to 3.6 | 1.5 to 1.8 | C=CC(=O)N1CCCN(c2cc(NCCC(=O)O)nc(-c3ccccn3)n2)CC1 |  |  |  | 
 |  |  |  |  |  | Nc1cccc(C(OCCN2CCCCC2)c2cc3nccc(C(=O)O)c3s2)c1 (configuration not stated) | 5.38 | 8.6 | 93 | pIC50 [13]: 6.15; pIC50 [14]: 5.27; pIC50 [15]: < 4.00; pIC50 [16]: 5.26; pIC50 [17]: 5.31; Papp [11]: 52.7 ×10⁻⁶ cm/s; Drug metabolism [18]: Metabolite_Detected; inhibition [19]: inactive; Activity [20]: inactive
 |  |  |  |  |  | CN(C)C/C=C/C(=O)Nc1cccc(C(OCCN2CCCCC2)c2cc3nccc(C(=O)O)c3s2)c1 (configuration not stated) | 5.28 | 24 | 60 | pIC50 [13]: 7.00; pIC50 [14]: 6.96; pIC50 [15]: 6.74; pIC50 [21]: 7.22; pIC50 [22]: 6.74; pIC50 [23]: 6.44; pIC50 [16]: 6.96; pIC50 [17]: 5.91; inhibition [24]: Tde; pKi [25]: 6.39; Kinact [25]: 0.198 min⁻¹; Ratio [26]: 8 ×10³ /M/s; Papp [11]: < 1 ×10⁻⁶ cm/s; inhibition [19]: Active; Activity [20]: Active
5.05 | 3.54 | 4.08 | 4.26 | 3.2 to 3.6 | 1.5 to 1.8 | C=CS(=O)(=O)N1CCCN(c2cc(NCCC(=O)O)nc(-c3ccccn3)n2)CC1 |  |  |  | 

Structure (SMILES) | pKd [3] | pIC50 [6] | pIC50 [7] | pIC50 [8] | Ratio IC50 (Homo sapiens [9]) | Ratio IC50 (Homo sapiens [10]) | pIC50 [4] | Ratio IC50 (Homo sapiens [5]) | remaining at 24 h, 10 µM [12] [%] | further results
CN1CCCC1CCOC(c1cc2nccc(C(=O)O)c2[nH]1)c1ccccc1Cl (configuration not stated) | 6.82 |  |  |  |  |  |  |  |  | 
CN1CCCC1CCOC(c1cc2nccc(C(=O)O)c2s1)c1ccccc1Cl (configuration not stated) | 6.59 |  |  |  |  |  | 5.66 | 7 |  | 
